M4 ag – human M4 muscarinic receptor agonists, primary screen, CHO-K1 cells, Fluo-8 calcium fluorescence. hit rate 0.14% among 360,000. CHO-K1 hM4/Gqi5; vehicle 0%, full acetylcholine response 100%. activation, % at 3 µM. AID 624127, 2012;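 active = activation above the run mean over all test wells plus 3 SD, cut at about 32% in these data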;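 note: peak over basal fluorescence ratio per well then scaled between controls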
TAAR1 ag – human TAAR1 agonists, primary screen, Fluo-8 calcium fluorescence, CHO RD-HGA16 cells | Trace amine-associated receptor 1 (Homo sapiens), Q96RJ0 | vehicle wells 0%, saturating PEA agonist 100% | activation, % at 3 µM | hit rate 0.99% among 360,000;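 active = activation above the mean activation of all test compounds in the run plus 3 SD, cut at about 38% in these data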
Target sequence (Q96RJ0 whole entry, looked up): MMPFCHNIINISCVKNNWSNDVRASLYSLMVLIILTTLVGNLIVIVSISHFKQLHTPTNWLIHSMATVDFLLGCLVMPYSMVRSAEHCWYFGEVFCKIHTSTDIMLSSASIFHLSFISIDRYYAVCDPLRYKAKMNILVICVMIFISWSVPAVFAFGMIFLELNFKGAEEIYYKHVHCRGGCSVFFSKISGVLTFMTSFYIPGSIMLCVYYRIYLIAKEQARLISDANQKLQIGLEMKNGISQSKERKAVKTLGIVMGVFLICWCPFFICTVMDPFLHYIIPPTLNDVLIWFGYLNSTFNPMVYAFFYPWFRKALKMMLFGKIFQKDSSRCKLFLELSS
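Signal – calcium-sensitive Fluo-8 signal, excitation 470-495, emission 515-575 nm · System – RD-HGA16 (CHO) cells co-expressing Gα16 and hTAAR1 · Incubation – 17-24 h seeding, 75 min 37 °C dye, 30 min RT · Compound dosing – 3 µM single concentration · Repeats – no replicates (n 1)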
TAAR1 antagonist – human TAAR1 antagonists, primary screen, Fluo-8 calcium fluorescence, CHO RD-HGA16 cells; antagonist; hit rate 1.5% among 360,000; inhibition, % at 3 µM;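 active = inhibition above a per-plate cutoff, the mean inhibition of test compounds on that plate plus 3 SD, cut at about 49% in these data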
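Assay system: CHO-derived RD-HGA16 cells stably expressing human TAAR1 plus Gα16. Timing: 140 s kinetic read after compound, 140 s after agonist. Technique: kinetic Fluo-8 calcium fluorescence measurement. Measure: % inhibition of agonist calcium response.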
M4 antag – human M4 muscarinic receptor antagonists, primary screen, CHO cells, Fluo-8 calcium fluorescence; Muscarinic acetylcholine receptor M4 (Homo sapiens), P08173; CHO-hM4 cells, ACh EC80; inhibition, % at 3 µM; hit rate 0.73% among 360,000; AID 624125, 2012;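 active = inhibition above its plate's cutoff, the mean inhibition of sample wells plus 3 SD, cut at about 27% in these data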
CHRM4 PAM – human M4 muscarinic receptor positive allosteric modulators, primary screen, CHO-K1 cells, Fluo-8 calcium fluorescence. Muscarinic acetylcholine receptor M4 (Homo sapiens), P08173. CHO-K1 hM4/Gqi5, ACh EC20; 0% = ACh EC20, 100% = maximal ACh. activation, % at 3 µM. hit rate 0.4% among 360,000. AID 624126, 2012;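 active = activation above its plate's cutoff, the mean activation of sample wells plus 3 SD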
TAAR1 nonsel count – nonselective antagonists in TAAR1 counter-screen cells, counter-screen for hTAAR1 antagonist project, cell-based, fluorescence, calcium; shares compounds with TAAR1 antagonist; hit rate 77% among 2,400; counterscreen cell line, antagonist mode; inhibition, % at 3 µM; AID 651780, 2012; in the data active = inhibition above about 22%;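 note: CHO-Ga16 host cells stimulated with ATP at an EC80 level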
TAAR1 ant conf – human TAAR1 antagonists, retest of hits, confirmation, cell-based, fluorescence. hit rate 40% among 2,400. shares compounds with TAAR1 antagonist. inhibition, % at 3 µM. AID 651785, 2012. TAAR1-expressing cells, fluorescence antagonist read-out; in the data active = inhibition above about 49%;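 note: CHO-Ga16 host cells challenged with agonist PEA near its EC80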
Ga16 ag counter – calcium activation in Ga16-expressing cells, counter-screen for TAAR1 antagonist project, cell-based, fluorescence; activation, % at 3 µM; AID 651953, 2012; hit rate 18% among 2,400; shares compounds with TAAR1 antagonist; agonist counterscreen; in the data active = activation above about 12%
TAAR1 ag counter – TAAR1 activation by candidate antagonists – cell-based, fluorescence, counter-screen for TAAR1 antagonist project; activation, % at 3 µM; AID 651955, 2012; hTAAR1 cell line, agonist mode; shares compounds with TAAR1 antagonist; hit rate 2% among 2,400; in the data active = activation above about 37%;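 note: CHO cells stably expressing TAAR1 with calcium dye readout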
Large screens that a line does not name were inactive (follow-up assays come after a bar, where shown). Only some compounds are listed: those with a hit (about 3% of all), similar ones and a draw of the others.

O=C(Nc1cccc(-c2cnc3ccccc3n2)c1)C1CC(=O)N(c2ccccc2)C1 (stereo unspecified)	TAAR1 antagonist 80 | TAAR1 nonsel count 45 | TAAR1 ant conf 63 | Ga16 ag counter 16 | TAAR1 ag counter inactive
Cc1ccccc1C(=O)Oc1ccc(Sc2ccc(O)cc2)cc1	TAAR1 antagonist 61 (no result: M4 ag, M4 antag, CHRM4 PAM) | TAAR1 nonsel count inactive | TAAR1 ant conf inactive | Ga16 ag counter inactive | TAAR1 ag counter inactive
COc1ccc(CCNC(=O)c2ccc(Cl)c(S(=O)(=O)N(C)c3ccccc3)c2)cc1	TAAR1 antagonist 57 | TAAR1 nonsel count 33 | TAAR1 ant conf inactive | Ga16 ag counter inactive | TAAR1 ag counter inactive
CCCC(=O)N1CCC1(C)C(=O)Nc1ccc(-n2cccc2)cc1 (stereo unspecified)	none (no result: TAAR1 ag, TAAR1 antagonist)
CCOc1cc(N2CCOCC2)c(OCC)cc1NC(=O)CSc1nnc(N)s1	TAAR1 antagonist 100.1 | TAAR1 nonsel count inactive | TAAR1 ant conf inactive | Ga16 ag counter inactive | TAAR1 ag counter inactive
CN1CCN(C2Cc3ccc(F)cc3Sc3cc(F)c(Cl)cc32)CC1 (stereo unspecified)	none
COc1ccc(CC(N)c2csc(Nc3cc(NCCCO)ncn3)n2)cc1 (stereo unspecified)	none
O=S(=O)(c1ccccc1)N1CCN(c2nc(-c3cccnc3)nc3ccccc23)CC1	TAAR1 antagonist 69 | TAAR1 nonsel count 26 | TAAR1 ant conf inactive | Ga16 ag counter inactive | TAAR1 ag counter inactive
NC(=O)c1cc([N+](=O)[O-])ccc1NCc1ccc(O)cc1	none
Clc1cccc(CNc2nc(-c3cccnc3)nc3ccccc23)c1	none
COC(=O)[C@]1(C)N[C@H](CN(C)C(=O)C2CCCCC2)[C@@H]2C(=O)N(C)C(=O)[C@@H]21	none
O=C(NCCO)c1cc2c([nH]c3ccccc32)c(-c2ccccc2)n1	none
COC(=O)C1=C(C)N(Cc2ccccc2C(F)(F)F)C(=NCc2cccc(C(F)(F)F)c2)NC1CCc1ccccc1 (stereo unspecified)	none (no result: M4 ag, M4 antag, CHRM4 PAM)
CCCCOc1ccc(C(O)(CCN2CCOCC2)c2ccccc2)cc1 (stereo unspecified)	none
CN(C(=O)[C@@H](Cc1ccccc1)NC(=O)[C@H]1O[C@@H](n2cnc3c(=O)[nH]c(N)nc32)[C@H](O)[C@@H]1O)C1CCCCC1	none (no result: M4 ag, M4 antag, CHRM4 PAM)
Cc1ccccc1N(C(=O)c1snc(C(N)=O)c1N)C(C(=O)NC1CCCCC1)c1ccc(O)cc1 (stereo unspecified)	TAAR1 antagonist 73 | TAAR1 nonsel count inactive | TAAR1 ant conf 56 | Ga16 ag counter inactive | TAAR1 ag counter inactive
O=C(COC(=O)c1ccc(O)cc1)Nc1cc(S(=O)(=O)N2CCCCCC2)ccc1Cl	TAAR1 antagonist 62 | TAAR1 nonsel count 38 | TAAR1 ant conf 52 | Ga16 ag counter inactive | TAAR1 ag counter inactive
O=C(O)c1ccccc1C(=O)N1CCN(c2ncccn2)CC1	none
CCOCCn1ccc2c(OCC(=O)Nc3cc(OC)ccc3OC)cccc2c1=O	none
COc1cccc(CNC(=O)N2CCN(c3ccccc3Cl)CC2)c1	TAAR1 antagonist 49 | TAAR1 nonsel count 22 | TAAR1 ant conf inactive | Ga16 ag counter inactive | TAAR1 ag counter inactive
CCOC(=O)C1=C[C@@H](C(C)(C)C)N(S(=O)(=O)c2ccc([N+](=O)[O-])cc2)[C@H]1c1ccccc1Cl	none (no result: M4 ag, M4 antag, CHRM4 PAM)
Cc1sc2ncnc(N3CCC(C(=O)N(C)CC(=O)Nc4cccc(F)c4)CC3)c2c1C	TAAR1 antagonist 68 | TAAR1 nonsel count 32 | TAAR1 ant conf 55 | Ga16 ag counter 13 | TAAR1 ag counter inactive
C=CCN1C(c2ccc(Br)cc2)=CS/C1=C(\C#N)c1nnc(N2CCOCC2)n1-c1ccccc1	TAAR1 antagonist 58 | TAAR1 nonsel count 24 | TAAR1 ant conf inactive | Ga16 ag counter inactive | TAAR1 ag counter inactive
CCCCNc1c(-c2cccc(-c3cc(C(C)=O)cs3)c2)nc2ccc(C)cn12	TAAR1 antagonist 68 | TAAR1 nonsel count 36 | TAAR1 ant conf 54 | Ga16 ag counter inactive | TAAR1 ag counter inactive
CN(Cc1ccc(F)cc1)C(=O)C(Cc1ccccc1)NC(=O)c1ccccc1 (stereo unspecified)	TAAR1 antagonist 67 | TAAR1 nonsel count 27 | TAAR1 ant conf 55 | Ga16 ag counter inactive | TAAR1 ag counter inactive
CS(=O)(=O)c1cccc(OCCCN2CCC(C(O)(c3ccccc3)c3ccccc3)CC2)c1	none (no result: M4 ag, M4 antag, CHRM4 PAM)
O=C(OCC#CCSc1nnc(-c2cccc3ccccc23)o1)c1cccc2[nH]ccc12	TAAR1 antagonist 51 | TAAR1 nonsel count inactive | TAAR1 ant conf inactive | Ga16 ag counter inactive | TAAR1 ag counter inactive
Cc1cccc(NC(=O)CN(C)C(=O)c2ccc3ccccc3n2)c1C	none
C[C@H](NC(=O)Nc1ccccc1F)C(=O)O	none
C=CCn1c(CCCOc2ccc(Cl)cc2Cl)nnc1SCC(=O)Nc1nccs1	TAAR1 antagonist 49 | TAAR1 nonsel count 32 | TAAR1 ant conf inactive | Ga16 ag counter inactive | TAAR1 ag counter inactive
COc1ccc(CNC(=O)COc2cc3c(c4oc(=O)cc(C)c24)CCC(C)(C)O3)cc1OC	TAAR1 antagonist 61.7 | TAAR1 nonsel count 22.7 | TAAR1 ant conf inactive | Ga16 ag counter inactive | TAAR1 ag counter inactive
Cc1cc(C(=O)NCc2cccs2)ccc1[N+](=O)[O-]	none
COc1cccc2sc3ccc(C#CC4(O)CCCCC4)cc3c(=O)c12	TAAR1 antagonist 60 | TAAR1 nonsel count 22 | TAAR1 ant conf inactive | Ga16 ag counter inactive | TAAR1 ag counter inactive
Cc1ccc(C)c(Cn2cnc3c(nnn3-c3ccc(F)cc3)c2=O)c1	TAAR1 antagonist 72 | TAAR1 nonsel count inactive | TAAR1 ant conf inactive | Ga16 ag counter inactive | TAAR1 ag counter inactive

Bioassay records deposited in PubChem BioAssay by The Scripps Research Institute Molecular Screening Center.
